Screens from PubChem BioAssay.
Hits are enriched below; roughly 1.4% of the tested compounds scored in any of these assays.
MOR-DOR ag = OPRM1-OPRD1 heterodimerization agonism. P35372+P41143. cells, luminescence. activation, % at 9.3 µM. 0.3% of 340,000 active. AID 504326
Target sequence (P35372 whole entry, looked up): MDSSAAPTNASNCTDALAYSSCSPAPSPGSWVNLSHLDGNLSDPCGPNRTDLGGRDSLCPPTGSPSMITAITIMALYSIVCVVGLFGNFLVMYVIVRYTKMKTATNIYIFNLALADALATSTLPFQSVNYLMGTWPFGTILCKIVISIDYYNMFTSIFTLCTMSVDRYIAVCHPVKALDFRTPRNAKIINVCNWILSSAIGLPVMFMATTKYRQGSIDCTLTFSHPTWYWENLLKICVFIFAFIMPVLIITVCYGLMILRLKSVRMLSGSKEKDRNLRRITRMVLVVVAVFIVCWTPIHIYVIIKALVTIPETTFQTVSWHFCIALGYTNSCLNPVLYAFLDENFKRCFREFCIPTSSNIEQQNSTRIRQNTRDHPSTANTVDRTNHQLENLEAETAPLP
Target sequence (P41143 whole entry, looked up): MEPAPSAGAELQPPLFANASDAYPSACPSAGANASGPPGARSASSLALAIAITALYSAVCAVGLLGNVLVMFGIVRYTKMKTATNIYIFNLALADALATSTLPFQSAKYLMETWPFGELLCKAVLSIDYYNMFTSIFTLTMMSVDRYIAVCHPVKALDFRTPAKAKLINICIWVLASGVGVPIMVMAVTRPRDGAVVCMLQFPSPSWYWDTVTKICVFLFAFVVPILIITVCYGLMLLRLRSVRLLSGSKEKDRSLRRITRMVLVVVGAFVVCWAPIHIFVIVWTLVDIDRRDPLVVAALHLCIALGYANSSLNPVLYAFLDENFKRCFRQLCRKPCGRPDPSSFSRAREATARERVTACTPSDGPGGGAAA
DAGLB inhibitor = blocks human DAGLB lipase activity | Q8NCG7 | HEK293T DAGLB membrane lysate, EnzChek fluorogenic substrate | inhibition, % at 5.17 µM | 0.059% of 340,000 active; in the data active means inhibition above about 34%
Arr AP2 block = blocks beta-arrestin peptide binding to AP2 adaptin. FITC-arrestin peptide / GST-AP2 beads, flow cytometry; AP2 beta2 appendage carries R879A mutation. inhibition, % at 10 µM. 0.31% of 340,000 active. AID 504490;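 active means inhibition above a set limit, near 3 SD of compounds lacking own fluorescence, cut at about 54% in these data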
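Material – GST-tagged AP2 beta2-adaptin appendage (R879A) on 4 µm glutathione beads · Probe or stimulus – fluorescein-tagged arrestin peptide at 50 nM final · Timing – 12 min plus 1 h, RT · Detection – bead flow cytometry, FITC channel · Read-out basis – inhibition as reduced fluorescein signal on beads, percent · Medium – PBS plus Tween 20 (0.05%) and BSA (0.1%)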
MOR-DOR inv ag = mu-delta opioid heterodimer inverse agonism. P35372+P41143. cell-based MOR-DOR heterodimer luminescence. inhibition, % at 9.3 µM. 0.21% of 340,000 active; in the data active means inhibition above about 22%, passing the limit was not always enough
HTR5A ag ctr = activates human HTR5A in OPRM1-OPRD1 agonist counter-screen | HTR5A agonist assay, luminescence, cell-based | P47898 | 0.61% of 340,000 active | activation, % at 9.3 µM; in the data active means activation mostly above about 9.5%, no sharp cut-off; inactive means mostly below about 7.6%
HTR5A inv ctr = counter-screen for OPRM1-OPRD1 inverse agonists: human HTR5A inverse agonism; inhibition, % at 9.3 µM; 0.083% of 340,000 active; HTR5A cell line, luminescence; in the data active means inhibition mostly above about 23%, no sharp cut-off; inactive means mostly below about 18%
MOR-DOR ag conf = confirmation of human OPRM1-OPRD1 heterodimerization agonists; shares compounds with MOR-DOR ag; cells, MOR-DOR heterodimerization, luminescence complementation; activation, % at 9.3 µM; 45% of 830 active; AID 504904
HTR5A ag ctr2 = HTR5A agonism, opioid heterodimer counter-screen. activation, % at 9.3 µM. shares compounds with MOR-DOR ag. 8% of 830 active. HTR5A agonist counterscreen, cell luminescence; in the data active means activation above about 17%
Hits are given with their value. Unless noted, no stated cut-off is given here; in the data, active means activation above about 18%; inactive means the rest.

`CN(C(=O)c1cccc(NC(=O)Cc2ccc(NC(=O)C3CCCN(C(=O)CCc4ccccc4)C3)cc2)c1)C1CCCC1` (stereo unspecified) gave MOR-DOR ag inactive, DAGLB inhibitor inactive, Arr AP2 block inactive, MOR-DOR inv ag inactive, HTR5A ag ctr inactive and HTR5A inv ctr inactive.
For CCCn1ncc(CN2CCC(n3nccc3NC(=O)CCc3ccccc3)CC2)c1C the results were MOR-DOR ag 223, DAGLB inhibitor inactive, Arr AP2 block inactive, MOR-DOR inv ag inactive, HTR5A ag ctr inactive, HTR5A inv ctr inactive, MOR-DOR ag conf inactive and HTR5A ag ctr2 inactive.
`CC(C)c1ccc(NC(=O)CC2Oc3ccccc3NC2=O)cc1` (stereo unspecified) gave MOR-DOR ag inactive, DAGLB inhibitor inactive, Arr AP2 block inactive, MOR-DOR inv ag inactive, HTR5A ag ctr inactive and HTR5A inv ctr inactive.
C/C(=N\NC(=S)NCc1ccccc1)c1ccc(Br)cc1 was read as MOR-DOR ag inactive, DAGLB inhibitor inactive, Arr AP2 block inactive, MOR-DOR inv ag inactive, HTR5A ag ctr inactive and HTR5A inv ctr inactive.
Screening COCCOC(=O)c1c(C)n(C)c2ccc(OC(=O)c3c(OC)cccc3OC)cc12 returned MOR-DOR ag inactive, DAGLB inhibitor inactive, Arr AP2 block inactive, MOR-DOR inv ag inactive, HTR5A ag ctr 11 and HTR5A inv ctr inactive.
For O=C(NC(=S)Nc1ccccc1C(=O)O)c1cncc(Br)c1 the results were MOR-DOR ag inactive, DAGLB inhibitor inactive, Arr AP2 block inactive, MOR-DOR inv ag inactive, HTR5A ag ctr inactive and HTR5A inv ctr inactive.
For COC(=O)C[C@H]1C[C@H]2c3cc(NC(=O)NC4CCCC4)ccc3O[C@H]2[C@@H](CO)O1 the results were DAGLB inhibitor inactive.
`O=C(c1ccc(N2C(=O)CCC2=O)cc1)N1CCCSC1=Nc1ccccc1` gave DAGLB inhibitor inactive.
Screening CCN(CC)S(=O)(=O)c1ccc(N2CCOCC2)c(NC(=O)c2cc3ccccc3o2)c1 returned DAGLB inhibitor inactive.
For COC(=O)[C@@H]1Cc2c([nH]c3ccccc23)C(C)(C)N1C(=O)CCl the results were MOR-DOR ag 36.9, DAGLB inhibitor inactive, Arr AP2 block inactive, MOR-DOR inv ag inactive, HTR5A ag ctr 41.3 and HTR5A inv ctr inactive.
Screening COc1ccc(C(C(=O)NC2CCCCC2)N(C(=O)c2ccco2)c2ccc(-n3cnnn3)c(C)c2)cc1 (stereo unspecified) returned MOR-DOR ag inactive, DAGLB inhibitor inactive, Arr AP2 block inactive, MOR-DOR inv ag inactive, HTR5A ag ctr inactive and HTR5A inv ctr inactive.
Screening CCN1CCN(C(=O)c2cc(COc3ccc(F)c(F)c3)on2)[C@@H](C)C1=O returned DAGLB inhibitor inactive.
`CC(C)CN(C(=O)CN(C)C(=O)Cc1c(F)cccc1Cl)c1c(N)n(CC(C)C)c(=O)[nH]c1=O` gave DAGLB inhibitor inactive.
Screening Cc1ccc(NS(=O)(=O)c2cccc(C(=O)NC3CCN(Cc4ccccc4)CC3)c2)cc1 returned MOR-DOR ag inactive, DAGLB inhibitor inactive, Arr AP2 block inactive, MOR-DOR inv ag inactive, HTR5A ag ctr inactive and HTR5A inv ctr inactive.
`COc1ccc([C@H]2C[C@@H](n3cc(COC(=O)c4ccccc4)nn3)[C@H](O)CN2Cc2cccs2)cc1` gave DAGLB inhibitor inactive.
`COc1cc(C(=O)N(CCc2ccccc2)C2=CC3CCC(C2)N3C)cc(OC)c1OC` (stereo unspecified) gave MOR-DOR ag 18, DAGLB inhibitor inactive, Arr AP2 block inactive, MOR-DOR inv ag inactive, HTR5A ag ctr inactive, HTR5A inv ctr inactive, MOR-DOR ag conf inactive and HTR5A ag ctr2 inactive.
COc1ccc(/C=C2/SC(=S)N(CCC(=O)N3CCN(C)CC3)C2=O)cc1 was read as MOR-DOR ag inactive, DAGLB inhibitor inactive, Arr AP2 block inactive, MOR-DOR inv ag inactive, HTR5A ag ctr 14 and HTR5A inv ctr inactive.
Screening CC1=CC(=O)C(C(C)C)=C/C1=N/OS(=O)(=O)c1ccccc1 returned MOR-DOR ag 205, DAGLB inhibitor inactive, Arr AP2 block inactive, MOR-DOR inv ag inactive, HTR5A ag ctr 30, HTR5A inv ctr inactive, MOR-DOR ag conf 83 and HTR5A ag ctr2 29.
Screening COc1ccc(C(CNC(=O)c2cccc(NS(=O)(=O)c3ccccc3)c2)N(C)C)cc1 (stereo unspecified) returned MOR-DOR ag 46, DAGLB inhibitor inactive, Arr AP2 block inactive, MOR-DOR inv ag inactive, HTR5A ag ctr inactive, HTR5A inv ctr inactive, MOR-DOR ag conf 29 and HTR5A ag ctr2 inactive.
For CN(C)CCCN(C(=O)c1ccc(S(=O)(=O)N2CCc3ccccc3C2)cc1)c1nc2ccc(F)cc2s1 the results were MOR-DOR ag 655, DAGLB inhibitor inactive, Arr AP2 block inactive, MOR-DOR inv ag inactive, HTR5A ag ctr inactive, HTR5A inv ctr inactive, MOR-DOR ag conf active and HTR5A ag ctr2 inactive.
For CCn1c(-c2ccccc2)c(C(=O)CCl)c2ccccc21 the results were MOR-DOR ag 66, DAGLB inhibitor inactive, Arr AP2 block inactive, MOR-DOR inv ag inactive, HTR5A ag ctr inactive, HTR5A inv ctr inactive, MOR-DOR ag conf inactive and HTR5A ag ctr2 inactive.
`Cc1cc(C)c(S(=O)(=O)/N=C2/C=C(Sc3ncn[nH]3)C(=O)c3ccccc32)cc1C` gave MOR-DOR ag 20, DAGLB inhibitor inactive, Arr AP2 block inactive, MOR-DOR inv ag inactive, HTR5A ag ctr inactive and HTR5A inv ctr inactive.
For CC(C)n1ncc2c(C(=O)Nc3cccc(C#N)c3)cc(C3CC3)nc21 the results were MOR-DOR ag 184, DAGLB inhibitor inactive, Arr AP2 block inactive, MOR-DOR inv ag inactive, HTR5A ag ctr inactive, HTR5A inv ctr inactive, MOR-DOR ag conf 216 and HTR5A ag ctr2 inactive.
`CSC[C@H]1CN(c2ccccc2)C(=O)[C@@H]1CC(=O)Nc1ccccc1` gave DAGLB inhibitor inactive.
Screening CCN(CC)c1ccc(/C=C2\C(=O)c3ccc(C(=O)O)cc3C2=O)cc1 returned MOR-DOR ag 21, DAGLB inhibitor inactive, Arr AP2 block inactive, MOR-DOR inv ag inactive, HTR5A ag ctr inactive, HTR5A inv ctr inactive, MOR-DOR ag conf inactive and HTR5A ag ctr2 inactive.
